Screening data: PubChem BioAssay, Broad Institute
MLL AF4-AF9 inh – inhibitors of human MLL-AF4/AF9 interaction | P42568 | AlphaScreen, biotin-AF4 peptide binding to FLAG-AF9 | inhibition, % at 10 µM | 350,000 tested, 0.47% active;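 active = every replicate reaching a set inhibition limit, whatever the replicate mean, cut at about 25% in these data; inconclusive = mean inhibition reaches that limit but some replicates miss it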
SIRT5 block – sirtuin-5 (human) deacylase inhibition; Q9NXA8; Purified SirT5, succinyl-peptide AMC, trypsin-coupled fluorescence; inhibition, % at 15 µM; 330,000 tested, 1.1% active; AID 652115; in the data active = inhibition above about 15%; inconclusive = no clear call, values can overlap the other calls
Target sequence (Q9NXA8 whole entry, looked up): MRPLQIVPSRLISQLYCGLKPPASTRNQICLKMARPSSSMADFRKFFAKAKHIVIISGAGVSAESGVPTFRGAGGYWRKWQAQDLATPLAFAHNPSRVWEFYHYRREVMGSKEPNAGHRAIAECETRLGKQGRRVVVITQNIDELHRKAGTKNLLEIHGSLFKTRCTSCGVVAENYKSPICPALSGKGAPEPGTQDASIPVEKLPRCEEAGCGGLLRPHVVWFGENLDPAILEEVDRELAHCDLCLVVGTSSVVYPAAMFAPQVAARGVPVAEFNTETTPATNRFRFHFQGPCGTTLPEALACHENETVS
E-selectin induc – induces E-selectin expression in human endothelial cells; P16581; HUVEC E-selectin immunofluorescence imaging; normalized: neutral wells 0, TNF-alpha wells 100; activation, % at 7.58 µM; 260,000 tested, 0.37% active; AID 686992;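 active = mean E-selectin-positive cell signal at least 10% of the positive control, reached in at least 60% of replicates, without over 20% cell loss; inconclusive = no rule given, readout overlaps actives, possibly toxicity-flagged; inactive = the rest, including those meeting only one limit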
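System: HUVEC / Compound: single concentration / Signal: immunofluorescence imaging / Read-out: percent E-selectin-positive cells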
S100A4 inh HTS – blocks human S100A4 binding to myosin IIA peptide | inhibition, % at 10.7 µM | P26447 | S100A4/TAMRA-MyoIIA peptide fluorescence polarization | 360,000 tested, 0.14% active;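 active = mean inhibition of at least 70% across replicates, with every replicate also reaching that level; inconclusive = mean inhibition reaches 70% but some replicates fall short; inactive = mean inhibition below 70%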
Target sequence (P26447 whole entry, looked up): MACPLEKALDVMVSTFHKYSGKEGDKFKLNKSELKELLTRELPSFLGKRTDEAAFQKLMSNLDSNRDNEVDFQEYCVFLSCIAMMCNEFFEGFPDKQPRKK
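assay system = human S100A4 monomer with TAMRA-labelled myosin IIA peptide | also added = labelled myosin peptide probe, 5 nM | incubation = 5 min between mix addition and reading | control set = DMSO and TFP controls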
ERAP1 HTS inh – blocks human ERAP1 aminopeptidase activity; Q9NZ08; recombinant ERAP1, Leu-AMC fluorescence, 60 min; inhibition, % at 10.7 µM; 340,000 tested, 0.15% active; AID 652197;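 active = mean replicate inhibition of at least 30%, or all replicates individually reaching that 30% level; inactive = mean below 30% and not every replicate reaching it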
rRNA inh HTS – selective bacterial rRNA inhibition in E. coli; E. coli WT GFP vs humanized-ribosome RFP mutants, fluorescence, 24 h; active compounds read low; DMSO median 0, no signal -100; GFP signal change (wild-type ribosome), % (test concentration not listed); 350,000 tested, 1.6% active;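 active = significant combined selectivity score with lowered wild-type GFP, culture density cut under 30%, mutant RFP and density less affected; inactive = any of these conditions unmet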
AID977621 – growth inhibition of wild-type GFP E. coli, dose response, H69 mutant RFP, cherry-pick | activity change, negative = inhibition at 50 µM | shares compounds with rRNA inh HTS | 1,900 tested, under 10 active | E. coli wild-type GFP strain growth, fluorescence, 24 h;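 active = Wild-type ribosome reporter drop at least double the humanized mutant ribosome reporter drop, growth loss under a set limit; inconclusive = no clear call, values can overlap the other calls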;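 also: wild-type GFP and H69 mutant RFP strains grown together 50/50 in each well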
AID977628 – E. coli growth inhibition, wild-type GFP versus h24 humanized RFP strain, dose response, h24 mutant RFP vs wild-type GFP, cherry-pick. shares compounds with rRNA inh HTS. activity change, negative = inhibition at 50 µM. E. coli WT GFP strain growth, fluorescence, 24 h. 1,900 tested, under 10 active;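 active = compound lowering the normal-ribosome reporter at least twice as much as the humanized-ribosome reporter, growth loss under a set limit; inconclusive = no clear call, values can overlap the other calls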;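 also: wild-type GFP and h24 humanized RFP strains co-cultured 1 to 1 per well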
Numbers stand for hits; i = inactive; ? = inconclusive; nt = no result shown; ! = not active in a repeat. Hits are enriched below; roughly 3.4% of the tested compounds scored in any of these assays.

SMILES	MLL AF4-AF9 inh	SIRT5 block	E-selectin induc	S100A4 inh HTS	ERAP1 HTS inh	rRNA inh HTS	AID977621	AID977628
COCC(=O)N1[C@@H]2CN(C(=O)Nc3ccccc3F)c3ccccc3[C@@H]2[C@@H]1CO	i	i	i	?	i	-18	i	?
COc1ccc(OC)c(/C=C/C(=O)OCC(=O)N2CCCC2)c1	i	i	i	i	i	i	nt	nt
O=C(COC(=O)CCC(=O)c1ccc(F)cc1)Nc1cccc(S(=O)(=O)N2CCCC2)c1	i	i	?	i	nt	-21.2	i	i
O=S(=O)(c1ccc(F)cc1)N1CCCCN2[C@H](C1)[C@@H](c1ccc(-c3ccccc3F)cc1)[C@@H]2CO	i	i	nt	i	i	nt	nt	nt
Cn1c(Cc2ccccc2)nnc1SCc1cc(=O)n2ccsc2n1	i	i	i	i	i	nt	nt	nt
CN(C)CC#Cc1ccc([C@H]2[C@H](CO)N3C(=O)CN(C(=O)c4ccccc4)C[C@@H]23)cc1	i	i	i	i	i	i	nt	nt
Cc1ccc(N2C(=O)NC(NS(=O)(=O)c3ccccc3)(C(F)(F)F)C2=O)cc1C (centres undefined)	i	i	i	i	i	-17	i	nt
C[C@@H]1CN([C@H](C)CO)C(=O)CCCn2cc(nn2)CO[C@@H]1CN(C)S(=O)(=O)c1ccc(-c2ccccc2)cc1	i	i	i	i	i	i	nt	nt
Cc1ccc(-c2c(=O)n(O)c3ccccc3[n+]2[O-])cc1	i	i	i	i	i	-17	i	?
CCCNC(=O)N1[C@@H](C#N)[C@H](c2ccccc2)[C@@H]1CO	i	i	i	i	i	i	nt	nt
COc1ccc(N2CCN(C(=O)c3cc(=O)[nH]c4ccccc34)CC2)cc1	i	i	nt	i	i	i	nt	nt
COc1ccc(C2CN=NC23CCc2ccccc2C3=O)cc1 (centres undefined)	i	i	i	i	i	-20.4	i	nt
Cc1cccc(C)c1-n1nnnc1C(c1ccnc2ccccc12)N1CCN(CCN(C)C)CC1 (centres undefined)	i	i	i	i	i	i	nt	nt
CC(=O)N1c2ccc(S(=O)(=O)N3CCC(C(=O)N4CCN(c5cccc(C(F)(F)F)c5)CC4)CC3)cc2CC1C (centres undefined)	i	i	nt	i	i	i	nt	nt
Cc1ccc(S(=O)(=O)NNC(=S)Nc2c(Cl)cccc2Cl)cc1	nt	i	i	i	i	i	nt	nt
COc1ccccc1N1CCN(C(=O)CCSCc2ccccc2F)CC1	i	i	i	i	i	i	nt	nt
C[C@@H]1CN([C@@H](C)CO)C(=O)c2cc(-c3ccc(C#N)cc3)cnc2O[C@H]1CN(C)Cc1ccccn1	i	i	i	i	i	i	nt	nt
O=C(O)c1ccc2oc(=O)c(S(=O)(=O)c3ccccc3)cc2c1	i	i	?	i	i	i	nt	nt
Cc1ccc(C)c(N2CCN(C(=O)CCS(=O)(=O)c3ccc4c(c3)oc(=O)n4C)CC2)c1	i	i	nt	i	i	-19	i	i
CCCNC(=O)N1CC2(CN(C(=O)c3cnccn3)C2)c2c([nH]c3cc(OC)ccc23)[C@H]1CO	i	i	i	i	i	i	nt	nt
C[C@H]1CN([C@@H](C)CO)C(=O)CCCn2nncc2CO[C@@H]1CN(C)Cc1ccccc1C(F)(F)F	i	i	i	i	i	-18!	i	?
CC1CCN(CC(O)COCCC23CC4CC(CC(C4)C2)C3)CC1 (centres undefined)	i	i	nt	i	i	-40	i	nt
O=C(Nc1ccc(Cl)cn1)c1cc2c(s1)-c1ccccc1OC2	i	i	i	i	nt	-22	i	?
O=C(COC(=O)C1CC2C=CC1C2)Nc1ccc([N+](=O)[O-])cc1 (centres undefined)	i	i	nt	i	i	-30.7	i	i
Cc1noc(C)c1S(=O)(=O)Nc1ccc2c(c1)C(=O)N([C@@H](C)CO)C[C@@H](C)[C@H](CN(C)C(=O)Nc1ccccc1)OCCCC[C@@H](C)O2	i	i	i	i	i	i	nt	nt
SMILES	MLL AF4-AF9 inh	SIRT5 block	E-selectin induc	S100A4 inh HTS	ERAP1 HTS inh	rRNA inh HTS	AID977621	AID977628
CC(=O)Oc1ccc(N(C(C)=O)S(=O)(=O)c2ccc(C)cc2)c2ccccc12	i	i	i	i	i	-25.1	i	nt
O=C(c1ccc2c(c1)OCO2)N1CC(=O)N2[C@H](CO)[C@H](c3ccc(C#Cc4ccccc4)cc3)[C@@H]2C1	i	i	i	i	i	i	nt	nt
CC(C)(C)c1ccc(N2C(=O)CSC2c2cccnc2)cc1 (centres undefined)	i	i	nt	i	i	-19.5	i	nt
CCCNC(=O)Nc1ccc2c(c1)C(=O)N(C)[C@@H]1CC[C@@H](CC(=O)NC)O[C@@H]1CO2	nt	nt	i	nt	nt	i	nt	nt
COc1ccc(NC(=O)CSc2nc3ccc(OC)cc3[nH]2)cc1	i	i	i	i	nt	i	nt	nt
COc1ccc(NC(=O)N(C)C[C@@H]2Oc3ccc(NC(=O)Nc4ccc5c(c4)OCO5)cc3C(=O)N([C@H](C)CO)C[C@@H]2C)cc1	i	i	i	i	i	i	nt	nt
OCCC1CN(Cc2cnc(-c3ccc(Cl)cc3)nc2)CCN1C1CCCCC1 (centres undefined)	i	i	i	i	nt	-18	i	i
COC(=O)[C@@H]1[C@@H](CO)[C@@H]2Cn3c(ccc(-c4ccncc4)c3=O)[C@@H]2N1CC1CCCC1	i	i	i	i	i	i	nt	nt
CN1/C(=C\C(=O)c2cccnc2)Sc2ccccc21	i	i	nt	i	i	i	nt	nt
COc1ccc(-c2noc(CCc3ccccc3)n2)cc1	i	i	i	i	i	-20	i	i
O=C(NCCCn1ccnc1)c1sc2cc([N+](=O)[O-])ccc2c1Cl	i	i	i	i	i	-16	i	i
C=CCN(CC=C)C(=O)c1ccc2nc(Cc3ccc(OC)c(OC)c3)oc2c1	i	i	i	i	i	-33	nt	?
COc1ccc(CN2CCC3CC2c2cc(Cl)ccc23)cc1 (centres undefined)	i	i	nt	i	i	-21	?	?
COc1cc(CNc2ccc3[nH]c(=O)[nH]c3c2)cc(Br)c1OCc1ccc(F)cc1	i	i	i	i	i	i	nt	nt
O=C(Nc1cccc(O)c1)c1cccc(S(=O)(=O)Nc2cccc(O)c2)c1	i	i	i	i	i	-16.1	i	i
Cc1ccc(C2(c3noc(CN(C)Cc4cccnc4)n3)CCCC2)cc1	nt	i	nt	i	i	-31	nt	?
C[C@@H]1CN([C@H](C)CO)C(=O)Cc2cc(NC(=O)Nc3ccc(F)cc3)ccc2O[C@H]1CN(C)Cc1ccncc1	i	i	nt	i	i	i	nt	nt
NC(=O)c1ccsc1NC(=O)COC(=O)CCOc1ccccc1	i	i	i	i	nt	-23	i	nt
